Data published in ChEMBL document CHEMBL5724801, “EUbOPEN Chemogenomics Library - Multiplex” (2024).
Several values for one entry are separate records, joined by “and”; a condition that tells them apart may be missing. Equal values may be shown once.

Columns and labels:
U2OS = experiment: Multiplex assay against U2OS; type: toxicity, cell-based; details: human
Method in brief: (§1)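 Four dyes were applied at seeding to live cells: Hoechst33342, BioTracker Green Microtubule Cytoskeleton Dye, MitoTracker Red and Annexin V Alexa Fluor 680. Imaging after compound addition used a CQ1 microscope at 37°C and 5% CO2. CellPathfinder machine-learning gating then sorted cells into Hoechst high-intensity objects or normal cells, normal cells into healthy, pyknosed or fragmented nuclei, and pyknosed cells into mitotic or apoptotic, with tubulin, mitochondrial-mass and membrane-permeability phenotypes given as per cents of healthy-nucleus cells.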

Fibroblast = experiment: Multiplex assay against human fibroblast; type: toxicity, cell-based; method in brief: as §1
[1] = 24 h, 10 µM, compound concentration 10 uM
[2] = 48 h, 1 µM, compound concentration 1 uM
[3] = 48 h, 10 µM, compound concentration 10 uM
[4] = 12 h, 1 µM, compound concentration 1 uM
[5] = 12 h, 10 µM, compound concentration 10 uM
[6] = 24 h, 1 µM, compound concentration 1 uM

In the case of `Cc1cc(C)c(NC(=O)C2CC3CCC2C3)c(C)c1` (stereo not drawn), the “Population Hoechst High Intensity Objects (%)” value (U2OS; [1]) is reported as 0.17% and 0%, the “Population Membrane Permeable-Phenotype (%)” value (U2OS; [1]) is reported as 1.19% and the “Population Mitochondria Different-Phenotype (%)” value (U2OS; [1]) is reported as 0.4% and 3.57%. The “Population Mitotic Cells (%)” value (U2OS; [1]) was 65.62% and 53.57%, the “Population Normal (%)” value (U2OS; [1]) was 99.83% and 100% and the “Population Pyknosed Nuclei (%)” value (U2OS; [1]) was 10.9% and 13.93%. The “Population Tubulin-Different-Phenotype (%)” value (U2OS; [1]) was 0.79% and 2.38%, the “Total Cell Count” value (U2OS; [1]) was 588 and 201 and the “Population Apoptotic (%)” value (U2OS; [2]) was 45% and 48.57%. The “Population Fragmented Nuclei (%)” value (U2OS; [2]) was 2.82% and 2%, the “Population Healthy Nuclei (%)” value (U2OS; [2]) was 88.83% and 89.25% and the “Population Hoechst High Intensity Objects (%)” value (U2OS; [2]) was 0%. For the same compound, the “Population Membrane Permeable-Phenotype (%)” value (U2OS; [2]) was 2% and 1.96%, the “Population Mitochondria Different-Phenotype (%)” value (U2OS; [2]) was 0.12% and 3.08% and the “Population Mitotic Cells (%)” value (U2OS; [2]) was 55% and 51.43%. For the same compound, the “Population Normal (%)” value (U2OS; [2]) was 100%, the “Population Pyknosed Nuclei (%)” value (U2OS; [2]) was 8.35% and 8.75% and the “Population Tubulin-Different-Phenotype (%)” value (U2OS; [2]) was 1.53% and 0.28%. The “Total Cell Count” value (U2OS; [2]) was 958 and 400, the “Population Apoptotic (%)” value (U2OS; [3]) was 38.02% and 53.12% and the “Population Fragmented Nuclei (%)” value (U2OS; [3]) was 3.32% and 3.75%. The “Population Healthy Nuclei (%)” value (U2OS; [3]) was 86.1% and 87.03%, the “Population Hoechst High Intensity Objects (%)” value (U2OS; [3]) was 0% and the “Population Membrane Permeable-Phenotype (%)” value (U2OS; [3]) was 1.52% and 2.32%. For the same compound, the “Population Mitochondria Different-Phenotype (%)” value (U2OS; [3]) was 0.1% and 3.97%, the “Population Mitotic Cells (%)” value (U2OS; [3]) was 61.98% and 46.88% and the “Population Normal (%)” value (U2OS; [3]) was 100%. The “Population Pyknosed Nuclei (%)” value (U2OS; [3]) was 10.58% and 9.22%, the “Population Tubulin-Different-Phenotype (%)” value (U2OS; [3]) was 1.22% and 1.99% and the “Population Apoptotic (%)” value (Fibroblast; [4]) was 12% and 10%. For the same compound, the “Population Fragmented Nuclei (%)” value (Fibroblast; [4]) was 14.14% and 5.66%, the “Population Healthy Nuclei (%)” value (Fibroblast; [4]) was 59.69% and 81.76% and the “Population Hoechst High Intensity Objects (%)” value (Fibroblast; [4]) was 0%. For the same compound, the “Population Membrane Permeable-Phenotype (%)” value (Fibroblast; [4]) was 3.51% and 5.38%, the “Population Mitochondria Different-Phenotype (%)” value (Fibroblast; [4]) was 7.02% and 6.92% and the “Population Mitotic Cells (%)” value (Fibroblast; [4]) was 88% and 90%. The “Population Normal (%)” value (Fibroblast; [4]) was 100%, the “Population Pyknosed Nuclei (%)” value (Fibroblast; [4]) was 26.18% and 12.58% and the “Population Tubulin-Different-Phenotype (%)” value (Fibroblast; [4]) was 12.28% and 22.31%. For the same compound, the “Total Cell Count” value (Fibroblast; [4]) was 191 and 159, the “Population Apoptotic (%)” value (Fibroblast; [5]) was 10% and 7.69% and the “Population Fragmented Nuclei (%)” value (Fibroblast; [5]) was 12.88% and 9.48%. The “Population Healthy Nuclei (%)” value (Fibroblast; [5]) was 62.58% and 78.2%, the “Population Hoechst High Intensity Objects (%)” value (Fibroblast; [5]) was 0% and the “Population Membrane Permeable-Phenotype (%)” value (Fibroblast; [5]) was 3.92% and 3.64%. The “Population Mitochondria Different-Phenotype (%)” value (Fibroblast; [5]) was 10.78% and 7.27%, the “Population Mitotic Cells (%)” value (Fibroblast; [5]) was 90% and 92.31% and the “Population Normal (%)” value (Fibroblast; [5]) was 100%. The “Population Pyknosed Nuclei (%)” value (Fibroblast; [5]) was 24.54% and 12.32%, the “Population Tubulin-Different-Phenotype (%)” value (Fibroblast; [5]) was 11.76% and 19.39% and the “Total Cell Count” value (Fibroblast; [5]) was 163 and 211. The “Population Apoptotic (%)” value (Fibroblast; [6]) was 16.28% and 15.38%, the “Population Fragmented Nuclei (%)” value (Fibroblast; [6]) was 13.89% and 7.5% and the “Population Healthy Nuclei (%)” value (Fibroblast; [6]) was 66.2% and 84.38%. The “Population Hoechst High Intensity Objects (%)” value (Fibroblast; [6]) was 0%, the “Population Membrane Permeable-Phenotype (%)” value (Fibroblast; [6]) was 9.09% and 3.7% and the “Population Mitochondria Different-Phenotype (%)” value (Fibroblast; [6]) was 5.59% and 6.67%. For the same compound, the “Population Mitotic Cells (%)” value (Fibroblast; [6]) was 83.72% and 84.62%, the “Population Normal (%)” value (Fibroblast; [6]) was 100% and the “Population Pyknosed Nuclei (%)” value (Fibroblast; [6]) was 19.91% and 8.12%. The “Population Tubulin-Different-Phenotype (%)” value (Fibroblast; [6]) was 12.59% and 16.3%, the “Total Cell Count” value (Fibroblast; [6]) was 216 and 160 and the “Population Apoptotic (%)” value (Fibroblast; [1]) was 9.38% and 12%. For the same compound, the “Population Fragmented Nuclei (%)” value (Fibroblast; [1]) was 8.88% and 6.07%, the “Population Healthy Nuclei (%)” value (Fibroblast; [1]) was 72.19% and 82.24% and the “Population Hoechst High Intensity Objects (%)” value (Fibroblast; [1]) was 0%. For the same compound, the “Population Membrane Permeable-Phenotype (%)” value (Fibroblast; [1]) was 7.38% and 2.84%, the “Population Mitochondria Different-Phenotype (%)” value (Fibroblast; [1]) was 7.38% and 8.52% and the “Population Mitotic Cells (%)” value (Fibroblast; [1]) was 90.62% and 88%. The “Population Normal (%)” value (Fibroblast; [1]) was 100%, the “Population Pyknosed Nuclei (%)” value (Fibroblast; [1]) was 18.93% and 11.68% and the “Population Tubulin-Different-Phenotype (%)” value (Fibroblast; [1]) was 22.13% and 22.73%. The “Total Cell Count” value (Fibroblast; [1]) was 169 and 214, the “Population Apoptotic (%)” value (Fibroblast; [2]) was 30.77% and 13.33% and the “Population Fragmented Nuclei (%)” value (Fibroblast; [2]) was 8.78% and 7.14%. For the same compound, the “Population Healthy Nuclei (%)” value (Fibroblast; [2]) was 84.88% and 83.12%, the “Population Hoechst High Intensity Objects (%)” value (Fibroblast; [2]) was 0% and the “Population Membrane Permeable-Phenotype (%)” value (Fibroblast; [2]) was 1.15% and 5.47%. For the same compound, the “Population Mitotic Cells (%)” value (Fibroblast; [2]) was 69.23% and 86.67%, the “Population Normal (%)” value (Fibroblast; [2]) was 100% and the “Population Pyknosed Nuclei (%)” value (Fibroblast; [2]) was 6.34% and 9.74%. For the same compound, the “Population Tubulin-Different-Phenotype (%)” value (Fibroblast; [2]) was 8.62% and 19.53%, the “Total Cell Count” value (Fibroblast; [2]) was 205 and 154 and the “Population Apoptotic (%)” value (Fibroblast; [3]) was 50% and 17.65%. The “Population Fragmented Nuclei (%)” value (Fibroblast; [3]) was 9.04% and 4.07%, the “Population Healthy Nuclei (%)” value (Fibroblast; [3]) was 87.77% and 88.24% and the “Population Hoechst High Intensity Objects (%)” value (Fibroblast; [3]) was 0%. For the same compound, the “Population Membrane Permeable-Phenotype (%)” value (Fibroblast; [3]) was 1.82% and 2.56%, the “Population Mitochondria Different-Phenotype (%)” value (Fibroblast; [3]) was 10.91% and 6.15% and the “Population Mitotic Cells (%)” value (Fibroblast; [3]) was 50% and 82.35%. The “Population Normal (%)” value (Fibroblast; [3]) was 100%, the “Population Pyknosed Nuclei (%)” value (Fibroblast; [3]) was 3.19% and 7.69% and the “Total Cell Count” value (Fibroblast; [3]) was 188 and 221.
